Measurements published in ChEMBL document CHEMBL4043132, “3-O-Substituted-3',4',5'-trimethoxyflavonols: Synthesis and cell-based evaluation as anti-prostate cancer agents” (Bioorg Med Chem, 2017).
Each block holds one compound with its values, some of them ahead of it.

Assays:
LNCaP = assay: Antiproliferative activity against human LNCAP cells after 3 days by WST-1 assay; format: functional, cell-based; conditions: 72 h
Summary of the method: (§1)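 Cells from ATCC; PC-3 and LNCaP grown in RPMI-1640 and DU145 in EMEM, each with 10% FBS and 1% penicillin/streptomycin, 37 °C, 5% CO2. Seeded 3,200 cells/well and exposed for 3 days to at least five doses, with DMSO as vehicle control. WST-1 reagent added for 3 h at 37 °C, absorbance read at 430 nm. IC50 taken from a linear inhibition plot; mean ± SD of three independent experiments.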

DU-145 = assay: Antiproliferative activity against human DU145 cells after 3 days by WST-1 assay; format: functional, cell-based; conditions: DU-145, 72 h; summary of the method: as §1
PC-3 [1] = assay: Antiproliferative activity against human PC3 cells after 3 days by WST-1 assay; format: functional, cell-based; conditions: PC-3, 72 h; summary of the method: as §1
PC-3 [2] = assay: Induction of apoptosis in human PC3 cells assessed as viable cells at 30 uM after 16 hrs by F2N12S and CYTOX AADvanced double staining-based flow cytometric analysis (reference value: 95%); format: functional; conditions: PC-3, 16 h, read-out: Activity
PC-3 [3] = assay: Cell cycle arrest in human PC3 cells assessed as accumulation at S phase at 10 uM after 24 hrs by propidium iodide staining-based flow cytometry (reference value: 8.0%); format: functional
PC-3 [4] = assay: Induction of apoptosis in human PC3 cells assessed as viable cells at 20 uM after 16 hrs by F2N12S and CYTOX AADvanced double staining-based flow cytometric analysis (reference value: 95%); format: functional; conditions: PC-3, 16 h, read-out: Activity
PC-3 [5] = assay: Induction of apoptosis in human PC3 cells assessed as viable cells at 1 uM after 16 hrs by F2N12S and CYTOX AADvanced double staining-based flow cytometric analysis (reference value: 95%); format: functional; conditions: PC-3, 16 h, read-out: Activity
PC-3 [6] = assay: Induction of apoptosis in human PC3 cells assessed as necrotic cells at 10 uM after 16 hrs by F2N12S and CYTOX AADvanced double staining-based flow cytometric analysis (reference value: 2 to 3%); format: functional
PC-3 [7] = assay: Cell cycle arrest in human PC3 cells assessed as accumulation at G2/M phase at 20 uM after 16 hrs by propidium iodide staining-based flow cytometry (reference value: 32.3%); format: functional
PC-3 [8] = assay: Induction of apoptosis in human PC3 cells assessed as necrotic cells at 50 uM after 16 hrs by F2N12S and CYTOX AADvanced double staining-based flow cytometric analysis (reference value: 2 to 3%); format: functional
PC-3 [9] = assay: Induction of apoptosis in human PC3 cells assessed as apoptotic cells at 10 uM after 16 hrs by F2N12S and CYTOX AADvanced double staining-based flow cytometric analysis (reference value: 2 to 3%); format: functional
PC-3 [10] = assay: Cell cycle arrest in human PC3 cells assessed as accumulation at G2/M phase at 20 uM after 24 hrs by propidium iodide staining-based flow cytometry (reference value: 27.8%); format: functional
PC-3 [11] = assay: Induction of apoptosis in human PC3 cells assessed as necrotic cells at 20 uM after 16 hrs by F2N12S and CYTOX AADvanced double staining-based flow cytometric analysis (reference value: 2 to 3%); format: functional
PWR-1E = assay: Antiproliferative activity against human PWR-1E cells after 3 days by WST-1 assay; format: cell-based; conditions: 72 h
Summary of the method: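 PWR-1E benign prostate epithelial cells grown in keratinocyte serum-free medium with bovine pituitary extract and recombinant human EGF. Seeded 3,200 cells/well and treated for 3 days at 37 °C, with DMSO as vehicle control. WST-1 reagent added for 3 h, absorbance read at 430 nm. IC50 from a linear inhibition plot over at least five doses; mean ± SD, n = 3.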

PC-3 [12] = assay: Cell cycle arrest in human PC3 cells assessed as accumulation at G0/G1 phase at 10 uM after 24 hrs by propidium iodide staining-based flow cytometry (reference value: 37.5%); format: functional
PC-3 [13] = assay: Induction of apoptosis in human PC3 cells assessed as necrotic cells at 100 uM after 16 hrs by F2N12S and CYTOX AADvanced double staining-based flow cytometric analysis (reference value: 2 to 3%); format: functional
PC-3 [14] = assay: Induction of apoptosis in human PC3 cells assessed as necrotic cells at 1 uM after 16 hrs by F2N12S and CYTOX AADvanced double staining-based flow cytometric analysis (reference value: 2 to 3%); format: functional
PC-3 [15] = assay: Induction of apoptosis in human PC3 cells assessed as apoptotic cells at 100 uM after 16 hrs by F2N12S and CYTOX AADvanced double staining-based flow cytometric analysis (reference value: 2 to 3%); format: functional
PC-3 [16] = assay: Induction of apoptosis in human PC3 cells assessed as necrotic cells at 5 uM after 16 hrs by F2N12S and CYTOX AADvanced double staining-based flow cytometric analysis (reference value: 2 to 3%); format: functional
PC-3 [17] = assay: Induction of apoptosis in human PC3 cells assessed as apoptotic cells at 20 uM after 16 hrs by F2N12S and CYTOX AADvanced double staining-based flow cytometric analysis (reference value: 2 to 3%); format: functional
PC-3 [18] = assay: Induction of apoptosis in human PC3 cells assessed as apoptotic cells at 50 uM after 16 hrs by F2N12S and CYTOX AADvanced double staining-based flow cytometric analysis (reference value: 2 to 3%); format: functional
PC-3 [19] = assay: Induction of apoptosis in human PC3 cells assessed as viable cells at 5 uM after 16 hrs by F2N12S and CYTOX AADvanced double staining-based flow cytometric analysis (reference value: 95%); format: functional; conditions: PC-3, 16 h, read-out: Activity
PC-3 [20] = assay: Induction of apoptosis in human PC3 cells assessed as viable cells at 50 uM after 16 hrs by F2N12S and CYTOX AADvanced double staining-based flow cytometric analysis (reference value: 95%); format: functional; conditions: PC-3, 16 h, read-out: Activity
PC-3 [21] = assay: Cell cycle arrest in human PC3 cells assessed as accumulation at S phase at 20 uM after 16 hrs by propidium iodide staining-based flow cytometry (reference value: 9.9%); format: functional
PC-3 [22] = assay: Cell cycle arrest in human PC3 cells assessed as accumulation at G2/M phase at 10 uM after 16 hrs by propidium iodide staining-based flow cytometry (reference value: 32.3%); format: functional
PC-3 [23] = assay: Cell cycle arrest in human PC3 cells assessed as accumulation at G0/G1 phase at 10 uM after 16 hrs by propidium iodide staining-based flow cytometry (reference value: 34.1%); format: functional
PC-3 [24] = assay: Cell cycle arrest in human PC3 cells assessed as accumulation at G0/G1 phase at 20 uM after 24 hrs by propidium iodide staining-based flow cytometry (reference value: 37.5%); format: functional
PC-3 [25] = assay: Induction of apoptosis in human PC3 cells assessed as apoptotic cells at 1 uM after 16 hrs by F2N12S and CYTOX AADvanced double staining-based flow cytometric analysis (reference value: 2 to 3%); format: functional
PC-3 [26] = assay: Cell cycle arrest in human PC3 cells assessed as accumulation at S phase at 20 uM after 24 hrs by propidium iodide staining-based flow cytometry (reference value: 8.0%); format: functional
PC-3 [27] = assay: Induction of apoptosis in human PC3 cells assessed as apoptotic cells at 5 uM after 16 hrs by F2N12S and CYTOX AADvanced double staining-based flow cytometric analysis (reference value: 2 to 3%); format: functional
PC-3 [28] = assay: Cell cycle arrest in human PC3 cells assessed as accumulation at G0/G1 phase at 20 uM after 16 hrs by propidium iodide staining-based flow cytometry (reference value: 34.1%); format: functional
PC-3 [29] = assay: Induction of apoptosis in human PC3 cells assessed as necrotic cells at 30 uM after 16 hrs by F2N12S and CYTOX AADvanced double staining-based flow cytometric analysis (reference value: 2 to 3%); format: functional
PC-3 [30] = assay: Cell cycle arrest in human PC3 cells assessed as accumulation at S phase at 10 uM after 16 hrs by propidium iodide staining-based flow cytometry (reference value: 9.9%); format: functional
PC-3 [31] = assay: Induction of apoptosis in human PC3 cells assessed as viable cells at 100 uM after 16 hrs by F2N12S and CYTOX AADvanced double staining-based flow cytometric analysis (reference value: 95%); format: functional; conditions: PC-3, 16 h, read-out: Activity
PC-3 [32] = assay: Induction of apoptosis in human PC3 cells assessed as viable cells at 10 uM after 16 hrs by F2N12S and CYTOX AADvanced double staining-based flow cytometric analysis (reference value: 95%); format: functional; conditions: PC-3, 16 h, read-out: Activity
PC-3 [33] = assay: Cell cycle arrest in human PC3 cells assessed as accumulation at G2/M phase at 10 uM after 24 hrs by propidium iodide staining-based flow cytometry (reference value: 27.8%); format: functional
PC-3 [34] = assay: Induction of apoptosis in human PC3 cells assessed as apoptotic cells at 30 uM after 16 hrs by F2N12S and CYTOX AADvanced double staining-based flow cytometric analysis (reference value: 2 to 3%); format: functional

IC50 (LNCaP): 15.1 µM
IC50 (DU-145): > 50 µM
IC50 (PC-3 [1]): 49.3 µM
Structure (SMILES): CCCC(C)Oc1c(-c2cc(OC)c(OC)c(OC)c2)oc2ccccc2c1=O (stereo unspecified)

IC50 (LNCaP): 24.7 µM
IC50 (DU-145): > 50 µM
IC50 (PC-3 [1]): 19.1 µM
Structure (SMILES): COc1cc(-c2oc3ccccc3c(=O)c2OC)cc(OC)c1OC

IC50 (LNCaP): 34.1 µM
IC50 (DU-145): > 50 µM
IC50 (PC-3 [1]): > 50 µM
Structure (SMILES): O=c1c(O)c(-c2ccc(O)c(O)c2)oc2cc(O)ccc12 [FISETIN]

IC50 (LNCaP): 7.8 µM
IC50 (DU-145): 15.3 µM
IC50 (PC-3 [1]): 5.3 µM
Structure (SMILES): CCCCN(CCCC)CCCCOc1c(-c2cc(OC)c(OC)c(OC)c2)oc2ccccc2c1=O

IC50 (LNCaP): 5.4 µM
IC50 (DU-145): 6.2 µM
IC50 (PC-3 [1]): 0.9 µM
Structure (SMILES): CCOc1c(-c2cc(OC)c(OC)c(OC)c2)oc2ccccc2c1=O
viability at 30 µM (PC-3 [2]): 94%
Activity (PC-3 [3]): 18.7%
viability at 20 µM (PC-3 [4]): 93%
viability at 1 µM (PC-3 [5]): 94%
Activity (PC-3 [6]): 3%
Activity (PC-3 [7]): 24.5%
Activity (PC-3 [8]): 5%
Activity (PC-3 [9]): 3%
Activity (PC-3 [10]): 17.9%
Activity (PC-3 [11]): 5%
IC50 (PWR-1E): 8.05 µM
Activity (PC-3 [12]): 40.8%
Activity (PC-3 [13]): 6%
Activity (PC-3 [14]): 3%
Activity (PC-3 [15]): 6%
Activity (PC-3 [16]): 3%
Activity (PC-3 [17]): 5%
Activity (PC-3 [18]): 5%
viability at 5 µM (PC-3 [19]): 95%
viability at 50 µM (PC-3 [20]): 92%
Activity (PC-3 [21]): 4.6%
Activity (PC-3 [22]): 22.2%
Activity (PC-3 [23]): 55.7%
Activity (PC-3 [24]): 48.6%
Activity (PC-3 [25]): 3%
Activity (PC-3 [26]): 11.8%
Activity (PC-3 [27]): 3%
Activity (PC-3 [28]): 59%
Activity (PC-3 [29]): 3%
Activity (PC-3 [30]): 7.7%
viability at 100 µM (PC-3 [31]): 91%
viability at 10 µM (PC-3 [32]): 95%
Activity (PC-3 [33]): 19.3%
Activity (PC-3 [34]): 3%

IC50 (LNCaP): 16.8 µM
IC50 (DU-145): 35.8 µM
IC50 (PC-3 [1]): 11.6 µM
Structure (SMILES): CCCN(CCC)CCCCOc1c(-c2cc(OC)c(OC)c(OC)c2)oc2ccccc2c1=O

IC50 (LNCaP): 7.6 µM
IC50 (DU-145): 24.2 µM
IC50 (PC-3 [1]): 2.6 µM
Structure (SMILES): CCCN(CCC)CCCCCOc1c(-c2cc(OC)c(OC)c(OC)c2)oc2ccccc2c1=O

Structure (SMILES): O=c1c(O)c(-c2ccc(O)c(O)c2)oc2cc(O)cc(O)c12 [QUERCETIN]
IC50 (DU-145): > 100 µM
IC50 (PC-3 [1]): > 100 µM

IC50 (LNCaP): 17.9 µM
IC50 (DU-145): > 50 µM
IC50 (PC-3 [1]): 16.8 µM
Structure (SMILES): CCCN(CCC)CCCOc1c(-c2cc(OC)c(OC)c(OC)c2)oc2ccccc2c1=O

IC50 (LNCaP): 7.8 µM
IC50 (DU-145): > 50 µM
IC50 (PC-3 [1]): 6.8 µM
Structure (SMILES): CCCCN(CCCC)CCCCCOc1c(-c2cc(OC)c(OC)c(OC)c2)oc2ccccc2c1=O

IC50 (LNCaP): 8.9 µM
IC50 (DU-145): > 50 µM
IC50 (PC-3 [1]): 12.8 µM
Structure (SMILES): CCCCOc1c(-c2cc(OC)c(OC)c(OC)c2)oc2ccccc2c1=O
